The values below come from paper PMC9201701 (RSC Advances, 2022).

Entries after “also recorded” stand apart in the source; their conditions may differ.

For one data set, the system named is HCT-116. Description: MTT cytotoxicity assay, HCT-116. The class given is cell-based, human. The conditions noted are these: for Cytotoxicity IC50, HCT-116: 72 hours, MTT assay; for IC50: Homo sapiens, HCT-116, 72 h, read-out: Cytotoxicity IC50, HCT-116.
In the next data set the test system is MCF-7. Description: MTT cytotoxicity assay, MCF-7. The format is cell-based, human. The conditions noted are these: for Cytotoxicity IC50, MCF-7: 72 hours, MTT assay; for IC50: Homo sapiens, MCF7, 72 h, read-out: Cytotoxicity IC50, MCF-7.
Another data set has as its system HT-29. Kind of data set: MTT cytotoxicity assay, HT-29. The conditions noted are these: for Cytotoxicity IC50, HT-29: 72 hours, MTT assay; for IC50: Homo sapiens, HT-29, 72 h, read-out: Cytotoxicity IC50, HT-29. The format is cell-based, human. In general terms: Formazan colour is commonly taken as a measure of viable cells.
The test system of a further data set is vero cells. Kind of data set: MTT cytotoxicity assay, vero cells. The format is cell-based, African Green Monkey. The conditions noted are these: for Cytotoxicity IC50, Vero cell: 72 hours, MTT assay.
For another data set, the system named is Pythium insidiosum. The conditions noted are these: compared with amphotericin-B standard; cited from earlier work.
In the next data set the test system is HepG2 cell line. The conditions noted are these: read-out: Cytotoxicity IC50, HepG2 cell line; cited from earlier work.
The subject of a further data set is KB. The conditions noted are these: read-out: Cytotoxicity IC50, KB; cited from earlier work.
In a further data set the test system is HeLa. The conditions noted are these: read-out: Cytotoxicity IC50, HeLa; cited from earlier work.
Data set [1] in a line: MTT cytotoxicity assay, vero cells. The class given is cell-based, African Green Monkey. The conditions noted are these: African green monkey, Vero cells (normal kidney cells).
The subject of data set [2] is HCT-116, HT-29, MCF-7 and vero cell lines. Description: MTT cytotoxicity assay, stated over all four cell lines. The conditions noted are these: for Cytotoxicity against all tested cell lines, in words: HCT-116, HT-29, MCF-7 and vero cells; for IC50: read-out: IC50 range over all cell lines. The format is cell-based. The essentials:
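Cells grown in RPMI 1640 with 10% FBS, penicillin and streptomycin at 37 °C, 5% CO2. Solvent controls got 1:1 DMSO/EtOH. After exposure, medium replaced with fresh medium containing MTT (0.5 mg mL−1 in PBS) for 2 h. […] Viability % = sample/control (A550−A655) × 100. Four replicates.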

For the next data set, the system named is MRC-5. The conditions noted are these: read-out: Cytotoxicity IC50, MRC-5; cited from earlier work.
Another data set deals with HeLa cells. The conditions noted are these: read-out: Cytotoxicity IC50, HeLa cells; ref 9 (Posri et al., 2021); cited from earlier work.

By IC50 is commonly meant the concentration needed to halve the response being measured.

“5-Hydroxy-7,4′-dimesyl-2′,5′-dimethoxyisoflavone [Compound 2]”: in the data set on HCT-116, the “Cytotoxicity IC50, HCT-116” value is “Inactive”. Moreover, the “Cytotoxicity IC50, MCF-7” value with MCF-7 is “Inactive”. In the data set with HT-29, the “Cytotoxicity IC50, HT-29” value is given as “Inactive”. Also, the “Cytotoxicity IC50, Vero cell” value with vero cells was “Inactive”.

In the case of “7,4′-Dibutoxy-5-hydroxy-2′,5′-dimethoxyisoflavone [Compound 4]”, the “Cytotoxicity IC50, HCT-116” value in the data set on HCT-116 is listed as “Inactive”. The “Cytotoxicity IC50, MCF-7” value in the data set with MCF-7 was “Inactive”. Further, the “Cytotoxicity IC50, HT-29” value in the data set with HT-29 is “Inactive”. Besides, the “Cytotoxicity IC50, Vero cell” value in the data set with vero cells is recorded as “Inactive”.

Take `COc1ccc(C2COc3cc(O)ccc3C2)c(O)c1` (single isomer, unassigned; (-)) [(−)-vestitol]: the “Antifungal activity against Pythium insidiosum” value in the data set with Pythium insidiosum is “strongest antifungal activity”.

With `C=C(C)[C@H]1Cc2c(ccc3c2O[C@@H]2COc4cc(OC)c(OC)cc4[C@]2(O)C3=O)O1` [(−)-12α-hydroxyrotenone], in the data set with HepG2 cell line, the IC50 is 18 ± 1.51 µM.

Turning to `COc1cc(-c2coc3cc(O)cc(O)c3c2=O)c(OC)cc1O` [Compound 1, Olibergin A], the IC50 is 48.1 µM in the data set on KB; 59.8 µM in the data set with HeLa; 79.2 ± 4.78 µM in the data set on HCT-116; 72.1 ± 1.12 µM in the data set on MCF-7; 32.2 ± 1.73 µM in the data set on HT-29; 25 µM in the data set on MRC-5. The IC50 at 72 h in [1] was 88.8 ± 4.33 µM. Further, in data set [2], the “Cytotoxicity against all tested cell lines, in words” value is “weak activity”.

Take `COc1cc(-c2coc3cc(OC(C)=O)cc(O)c3c2=O)c(OC)cc1OC(C)=O` [Compound 3, 7,4′-Diacetoxy-5-hydroxy-2′,5′-dimethoxyisoflavone]: the “Cytotoxicity IC50, HCT-116” value in the data set on HCT-116 is listed as “Inactive”. The “Cytotoxicity IC50, MCF-7” value with MCF-7 was “Inactive”. For the same compound, in the data set with HT-29, the “Cytotoxicity IC50, HT-29” value is “Inactive”. This compound also registered an IC50 at 72 h in data set [1] of 112 ± 12.3 µM.

Regarding `COc1cc(O)c2c(=O)c(-c3cc(OC)c(OC)cc3OC)coc2c1` [Compound 5, 5-Hydroxy-7,2′,4′,5′-tetramethoxyisoflavone], the IC50 in the data set with HCT-116 was 19 ± 0.7 µM; in the data set on MCF-7, 12.5 ± 0.7 µM; in the data set on HT-29, 10.8 ± 1.65 µM; in data set [2], 10 to 19 µM. Also, half-maximal inhibition in [1] (IC50 at 72 h) required 13.5 ± 0.84 µM.

As for `COc1cc(OC)c2c(=O)c(-c3cc(OC)c(OC)cc3OC)coc2c1` [Compound 6, 5,7,2′,4′,5′-Pentamethoxyisoflavone], the IC50 is 178 ± 2.23 µM with HCT-116, 98.5 ± 15.4 µM in the data set on MCF-7 and 154 ± 12.1 µM in the data set with HT-29. The compound also registered an IC50 at 72 h in data set [1] greater than 269 µM. Also, in data set [2], the “Cytotoxicity against all tested cell lines, in words” value is “weak activity”.

`COc1cc(C2COc3cc(O)cc(O)c3C2=O)c(OC)cc1O` (stereo not drawn) [Compound 8, 5,7,4′-Trihydroxy-2′,5′-dimethoxyisoflavanone]: the IC50 in the data set with HCT-116 is 92.7 ± 1.84 µM; with MCF-7, 148 ± 1.96 µM; with HT-29 it was 69.9 ± 6.47 µM; in data set [2], 69 to 147 µM. In [1], this compound displayed an IC50 at 72 h of 93.6 ± 10.2 µM.

For the compound `COc1cc(O)c2c(c1)OCC(c1cc(OC)c(OC)cc1OC)C2=O` (stereo not drawn) [Compound 9, 5-Hydroxy-7,2′,4′,5′-tetramethoxyisoflavanone], the IC50 in the data set with HCT-116 is 37.1 ± 1.28 µM; with MCF-7, 31 ± 1.89 µM; with HT-29, 19.2 ± 1.86 µM; in [2] it was 19 to 37 µM. In addition, half-maximal inhibition in [1] (IC50 at 72 h) was put at 33.5 ± 1.25 µM.

For `COc1cc(OC)c2c(c1)OCC(c1cc(OC)c(OC)cc1OC)C2=O` (stereo not drawn) [Compound 10, 5,7,2′,4′,5′-Pentamethoxyisoflavanone], the IC50 in the data set on HCT-116 worked out at 30.3 ± 1.15 µM; in the data set on MCF-7, 73.8 ± 0.77 µM. Also, the “Cytotoxicity IC50, HT-29” value in the data set with HT-29 was “Inactive”. For the same compound, the “Cytotoxicity against normal cells (vero cell line), in words” value in the data set with vero cells (vero cell line) is “weak cytotoxicity; also recorded: weak activity”. In addition, in [1], the IC50 at 72 h was 116 ± 20.2 µM.

Consider `COc1cc(OC)c2c(c1)OCC(c1cc(OC)c(OC)cc1OC)C2` (stereo not drawn) [Compound 11, 5,7,2′,4′,5′-Pentamethoxyisoflavan], for which the IC50 with HCT-116 is 28.9 ± 3.19 µM; with MCF-7, 21.1 ± 2.61 µM; in the data set on HT-29, 29.38 ± 0.08 µM; in [2] it was 19 to 37 µM. The IC50 at 72 h in data set [1] was 31.1 ± 4.99 µM.

Turning to `COc1cc(O)c2c(c1)OCC(c1cc(OC)c(OC)cc1OC)C2=NN` (stereo not drawn) [Compound 14, 5-Hydroxy-7,2′,4′,5′-tetramethoxyisoflavanone hydrazone], the “Cytotoxicity IC50, HCT-116” value in the data set on HCT-116 was “Inactive”. In the data set on MCF-7, the “Cytotoxicity IC50, MCF-7” value is “Inactive”. Also, the “Cytotoxicity IC50, HT-29” value in the data set with HT-29 is “Inactive”. Also, the “Cytotoxicity IC50, Vero cell” value in the data set on vero cells was “Inactive”. The “Cytotoxicity against all tested cell lines, in words” value in data set [2] is “inactive”.

In the case of `COc1cc(O)c2c(c1)OCC(c1cc(OC)c(OC)cc1OC)C2=NO` (stereo not drawn) [Compound 15, 5-Hydroxy-7,2′,4′,5′-tetramethoxyisoflavanone oxime], the IC50 in the data set with HCT-116 was 26.4 ± 0.05 µM; in the data set on MCF-7 it was 28.9 ± 3.94 µM; with HT-29, 38.6 ± 2.77 µM; in [2], 26 to 38 µM. In data set [1], this compound had an IC50 at 72 h of 29.8 ± 4.85 µM.

Take `CC(C)=CCC/C(C)=C/Cc1c(O)ccc2c1OC[C@H]1c3cc4c(cc3O[C@@H]21)OCO4` [R,R-Velucarpin A]: the IC50 in the data set with HeLa cells is 10.9 ± 0.42 µM.
